Measurements taken from ChEMBL document CHEMBL4052826, “Design and Synthesis of Novel Reactive Oxygen Species Inducers for the Treatment of Pancreatic Ductal Adenocarcinoma” (J Med Chem, 2018).
The source made the active and inactive calls. The calls are words filed in the database; no cut-off is given here.

Key:
MIA PaCa-2 [1] = assay: Cytotoxicity against human MIAPaCa2 cells assessed as decrease in cell proliferation after 72 hrs by MTT assay; type: functional, cell-based; conditions: MIA PaCa-2, 72 h
In short: (§1)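 MTT assay. Cells (3000–8000/well) attached overnight in RPMI1640 with 10% FBS; the GR line was kept with 200 nM gemcitabine. Serial dilutions (30 nM–10 μM for most lines) were applied for 72 h. MTT was added at a final 300 μg/mL for 3 h at 37°C, formazan was dissolved in DMSO and A570 read. Inhibition = (1 − OD treated/OD control) × 100. IC50 given as mean ± SD, three independent experiments.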

MIA PaCa-2 [2] = assay: Cytotoxicity against gemcitabine-resistant human MIAPaCa2 cells assessed as decrease in cell proliferation after 72 hrs by MTT assay; type: functional, cell-based; conditions: MIA PaCa-2, 72 h; in short: as §1
[3] = Cytotoxicity against HPDEC assessed as decrease in cell proliferation after 72 hrs by MTT assay; type: cell-based; conditions: Homo sapiens; in short: as §1
MIA PaCa-2 [4] = assay: Induction of reactive oxygen species generation in human MIAPaCa2 cells at 1.1 to 10 uM after 24 hrs in presence of NAC by H2DCFDA reactivity assay; type: functional, cell-based
In short: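 H2DCFDA assay. Trypsinized MIA PaCa-2 cells in suspension were loaded with 20 μM H2DCFDA for 30 min at 37°C, washed and plated at 20,000/well. After 30 min they were treated with compound at 10, 3.3 or 1.1 μM. Fluorescence was read at 493/523 nm over time. DMSO basal and unstained controls were included. NAC pretreatment, where used, was 5 mM for 30 min. Duplicates, three independent experiments.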

MIA PaCa-2 [5] = assay: Cytotoxicity against human MIAPaCa2 cells assessed as decrease in cell proliferation after 72 hrs in presence of NAC by MTT assay; type: functional, cell-based
In short: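 MIA PaCa-2 cells were treated for 72 h with compound in the presence of 5 mM NAC. Viability was read by MTT (final 300 μg/mL, 3 h, A570). Mean ± SD of three independent experiments.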

[6] = Induction of compound aggregation
[7] = Induction of compound colloidal behavior
MIA PaCa-2 [8] = assay: Induction of reactive oxygen species generation in human MIAPaCa2 cells assessed as upregulation of NQO1 gene expression after 4 hrs by Bru-seq analysis; type: functional, cell-based
MIA PaCa-2 [9] = assay: Induction of reactive oxygen species generation in human MIAPaCa2 cells assessed as upregulation of HMOX1 gene expression after 4 hrs by Bru-seq analysis; type: functional, cell-based
MIA PaCa-2 [10] = assay: Induction of unfolded protein response in human MIAPaCa2 cells assessed as upregulation of DDIT3 gene expression after 4 hrs by Bru-seq analysis; type: functional, cell-based
MIA PaCa-2 [11] = assay: Induction of unfolded protein response in human MIAPaCa2 cells assessed as upregulation of HSPA5 gene expression after 4 hrs by Bru-seq analysis; type: functional, cell-based
In short: (§2)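 Nascent RNA sequencing (Bru-seq): 4×10^6 MIA PaCa-2 cells seeded in 10 cm dishes, treated next day for 4 h with drug or DMSO. Bromouridine (2 mM final) added for the last 30 min. Total RNA taken in TRIZOL; labeled RNA immunocaptured, converted to cDNA libraries and deep sequenced. Signal compared with DMSO-treated cells.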

MIA PaCa-2 [12] = assay: Induction of unfolded protein response in human MIAPaCa2 cells assessed as upregulation of CHOP expression at 5 uM by Western blot analysis; type: functional, cell-based; conditions: TDE = time-dependent effect
In short: (§3)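 Immunoblotting. Cells (4×10^5) in 60 mm dishes were treated, lysed 30 min at 4°C and quantified by BCA. 40 μg protein was run on SDS-PAGE and transferred to PVDF. Primary antibodies (1:1000) incubated overnight at 4°C, then Dylight 800 secondary, with fluorescent scanning. Bands were normalized to GAPDH or actin loading controls. Mean ± SD, three independent experiments, Student's t-test.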

MIA PaCa-2 [13] = assay: Induction of unfolded protein response in human MIAPaCa2 cells assessed as upregulation of GRP78 expression at 5 uM by Western blot analysis; type: functional, cell-based; conditions: TDE = time-dependent effect
In short: (§4)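 Cells (4×10^5) seeded in 60 mm dishes, cultured in RPMI1640 with 10% FBS, 5% CO2, 37°C, then compound-treated. Lysed 30 min at 4°C, BCA-quantified, 40 μg protein resolved by SDS-PAGE, transferred to PVDF, probed overnight at 4°C with primary antibodies (1:1000; GAPDH or actin loading control), then Dylight 800 secondary; fluorescence scanned. Bands normalized to loading control; mean ± SD, three independent experiments.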

PANC-1 [14] = assay: Induction of unfolded protein response in human PANC1 cells assessed as upregulation of GRP78 expression at 5 uM by Western blot analysis; type: functional, cell-based; conditions: TDE = time-dependent effect; in short: as §4
BXPC-3 [15] = assay: Induction of unfolded protein response in human BxPC3 cells assessed as upregulation of GRP78 expression at 5 uM by Western blot analysis; type: functional, cell-based; conditions: TDE = time-dependent effect; in short: as §3
PANC-1 [16] = assay: Induction of unfolded protein response in human PANC1 cells assessed as upregulation of CHOP expression at 5 uM by Western blot analysis; type: functional, cell-based; conditions: TDE = time-dependent effect; in short: as §4
BXPC-3 [17] = assay: Induction of unfolded protein response in human BxPC3 cells assessed as upregulation of CHOP expression at 5 uM by Western blot analysis; type: functional, cell-based; conditions: TDE = time-dependent effect; in short: as §3
MIA PaCa-2 [18] = assay: Induction of reactive oxygen species generation in human MIAPaCa2 cells assessed as upregulation of HO-1 expression at 5 uM after 4 to 24 hrs by Western blot analysis; type: functional, cell-based; in short: as §3
BXPC-3 [19] = assay: Induction of reactive oxygen species generation in human BxPC3 cells assessed as upregulation of HO-1 expression at 5 uM after 4 to 24 hrs by Western blot analysis; type: functional, cell-based; in short: as §3
PANC-1 [20] = assay: Induction of reactive oxygen species generation in human PANC1 cells assessed as upregulation of HO-1 expression at 5 uM after 4 to 24 hrs by Western blot analysis; type: functional, cell-based; in short: as §3
MIA PaCa-2 [21] = assay: Induction of reactive oxygen species generation in human MIAPaCa2 cells assessed as upregulation of NQO1 expression at 5 uM after 4 to 24 hrs by Western blot analysis; type: functional, cell-based; in short: as §3
BXPC-3 [22] = assay: Induction of reactive oxygen species generation in human BxPC3 cells assessed as upregulation of NQO1 expression at 5 uM after 4 to 24 hrs by Western blot analysis; type: functional, cell-based; in short: as §3
MIA PaCa-2 [23] = assay: Induction of apoptosis signaling in human MIAPaCa2 cells at 3 times IC50 after 4 hrs by IPA analysis; type: functional, cell-based
MIA PaCa-2 [24] = assay: Downregulation of Sp1 gene expression in human MIAPaCa2 cells at IC50 to 3 times IC50 after 4 hrs by Bru-seq analysis; type: functional, cell-based
MIA PaCa-2 [25] = assay: Downregulation of Sp3 gene expression in human MIAPaCa2 cells at IC50 to 3 times IC50 after 4 hrs by Bru-seq analysis; type: functional, cell-based
MIA PaCa-2 [26] = assay: Downregulation of Sp4 gene expression in human MIAPaCa2 cells at IC50 to 3 times IC50 after 4 hrs by Bru-seq analysis; type: functional, cell-based
MIA PaCa-2 [27] = assay: Inhibition of mtDNA transcription from HSP2 promoter in human MIAPaCa2 cells at 3 times IC50 after 4 hrs by Bru-seq analysis; type: functional, cell-based; in short: as §2
MIA PaCa-2 [28] = assay: Downregulation of COX-3 expression in human MIAPaCa2 cells at 5 uM after 4 to 24 hrs by Western blot method; type: functional, cell-based; in short: as §3
MIA PaCa-2 [29] = assay: Inhibition of mtDNA transcription from LSP promoter in human MIAPaCa2 cells at 3 times IC50 after 4 hrs by Bru-seq analysis; type: functional, cell-based; in short: as §2
MIA PaCa-2 [30] = assay: Inhibition of mtDNA transcription from HSP1 promoter in human MIAPaCa2 cells at 3 times IC50 after 4 hrs by Bru-seq analysis; type: functional, cell-based; in short: as §2
PANC-1 [31] = assay: Cytotoxicity against human PANC1 cells assessed as decrease in cell proliferation after 72 hrs by MTT assay; type: functional, cell-based; conditions: PANC-1, 72 h; in short: as §1
BXPC-3 [32] = assay: Cytotoxicity against human BxPC3 cells assessed as decrease in cell proliferation after 72 hrs by MTT assay; type: functional, cell-based; conditions: BXPC-3, 72 h; in short: as §1
MIA PaCa-2 [33] = assay: Antitumor activity against human MIAPaCa2 cells xenografted in NOD/SCID mouse assessed as tumor volume at 15 mg/kg administered once a week for 48 days (reference value: 1503 +/- 189 mm'3); type: functional
In short: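 MIA PaCa-2 cells (2.0 × 10^6 in RPMI1640) were injected subcutaneously into the dorsal flank of 6-week NOD/SCID mice. Mice were randomized at 75 mm3 mean tumor size (vehicle n=4, treated n=3) and dosed at 15 mg/kg once weekly for 48 days. Tumors were measured by caliper twice weekly, with V = d2 × D/2. Values are mean ± SEM, and p values are from an unpaired t test.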

MIA PaCa-2 [34] = assay: Antitumor activity against human MIAPaCa2 cells xenografted in NOD/SCID mouse at 15 mg/kg administered twice a week for 15 days; type: functional, organism-based
In short: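 MIA PaCa-2 subcutaneous xenografts in NOD/SCID mice, randomized at 75 mm3. Test agent was given at 5 mg/kg five times a week. Gemcitabine was given at 15 mg/kg either once weekly for 48 days or twice weekly for 15 days. Groups were n=3–4. Tumor volume was measured by caliper, given as mean ± SEM, and compared by unpaired t test.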

Mus musculus [35] = assay: Toxicity in NOD/SCID mouse xenografted with human MIAPaCa2 cells assessed as body weight loss at 15 mg/kg administered once a week for 48 days; type: organism-based; conditions: in vivo, 1152 h
In short: (§5)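 MIA PaCa-2 xenografted NOD/SCID mice randomized at 75 mm3 into vehicle (n=4), once-weekly (n=3) or twice-weekly (n=4) groups; 15 mg/kg given once a week for 48 days or twice a week for 15 days. Body weight followed; mean ± SEM.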

Mus musculus [36] = assay: Toxicity in NOD/SCID mouse xenografted with human MIAPaCa2 cells assessed as body weight loss at 15 mg/kg administered twice a week for 15 days; type: organism-based; conditions: in vivo, 360 h; in short: as §5

SMILES: CC(=O)c1cccc(NC2=CC(=O)c3ncncc3C2=O)c1
- IC50 (MIA PaCa-2 [1]): 2300 nM
- IC50 (MIA PaCa-2 [2]): 3600 nM
- IC50 [3]: 4500 nM
- Activity (MIA PaCa-2 [4]): inactive
- Activity (MIA PaCa-2 [5]): inactive
- Activity [6]: Active
- Activity [7]: Active
- Activity (MIA PaCa-2 [8]): Dose-dependent effect
- Activity (MIA PaCa-2 [9]): Dose-dependent effect
- Activity (MIA PaCa-2 [10]): Dose-dependent effect
- Activity (MIA PaCa-2 [11]): Dose-dependent effect
- Activity (MIA PaCa-2 [12]): Tde
- Activity (MIA PaCa-2 [13]): Tde
- Activity (PANC-1 [14]): Tde
- Activity (BXPC-3 [15]): Tde
- Activity (PANC-1 [16]): Tde
- Activity (BXPC-3 [17]): Tde
- Activity (MIA PaCa-2 [18]): Active
- Activity (BXPC-3 [19]): Active
- Activity (PANC-1 [20]): inactive
- Activity (MIA PaCa-2 [21]): inactive
- Activity (BXPC-3 [22]): inactive
- Activity (MIA PaCa-2 [23]): Active
- Activity (MIA PaCa-2 [24]): inactive
- Activity (MIA PaCa-2 [25]): inactive
- Activity (MIA PaCa-2 [26]): inactive
- inhibition (MIA PaCa-2 [27]): Active
- Activity (MIA PaCa-2 [28]): Active
- inhibition (MIA PaCa-2 [29]): Active
- inhibition (MIA PaCa-2 [30]): inactive
- IC50 (PANC-1 [31]): 900 nM
- IC50 (BXPC-3 [32]): 5200 nM

SMILES: Nc1ccn([C@@H]2O[C@H](CO)[C@@H](O)C2(F)F)c(=O)n1 [GEMCITABINE]
- IC50 (MIA PaCa-2 [1]): 110 nM
- IC50 (MIA PaCa-2 [2]): 3300 nM
- IC50 [3]: 140 nM
- Activity (MIA PaCa-2 [33]): 387 mm3
- Activity (MIA PaCa-2 [34]): Active
- Activity (Mus musculus [35]): Non-Toxic
- Activity (Mus musculus [36]): Non-Toxic
